Bioassay records (PubChem)
Sampled rows, rich in hits. Any-hit rate of the full collection: about 1.9%.
SR-BI DiI-HDL act – SR-BI HDL lipid transfer activation. CHO ldlA[mSR-BI] cells, DiI-HDL uptake fluorescence, 3 h; 100 = double the neutral-control signal. actives 0.096% (n = 320,000). AID 504775. activation, % at 12.5 µM;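 active = mean replicate activation of at least 60% and every replicate at or above 60%; inconclusive = mean or all-replicate condition met, but not both; inactive = mean below 60% and not all replicates reaching 60%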
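material = CHO ldlA[mSR-BI] cells | medium = Ham's F12 with 0.5% BSA, HEPES 25 mM, pH 7.4 | reagent = fluorescent DiI-HDL, 10 µg/mL final | compound dosing = single-point compound dose | incubation = 3 h, 37 °C | measured by = bottom-read fluorescence, 550/595 nm | measure = HDL uptake via cellular fluorescence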
GRK2 inh – human GRK2 inhibition via aptamer displacement; P25098; bead flow cytometry, FAM-aptamer displacement from GRK2; inhibition of aptamer binding, % at 10 µM; actives 0.59% (n = 330,000);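 active = inhibition of aptamer binding above 40%, roughly 3 SD of noise, on plates passing a quality check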;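 note: median bead fluorescence of bound FAM aptamer so fluorescent compounds give negative values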
Rin1-Abl PPI inh – human Rin1-Abl interaction inhibition; actives 0.4% (n = 360,000); inhibition, % at 7.35 µM; TR-FRET Rin1/Abl binding, biochemical; AID 588664; in the data active = inhibition above about 5%, passing the limit was not always enough
SR-BI HDL uptake – blocks mouse SR-BI lipid uptake from DiI-HDL. ldlA[mSR-BI] CHO cells, DiI-HDL uptake fluorescence, 3 h. inhibition, % at 12.5 µM. actives 0.96% (n = 320,000);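 active = mean replicate inhibition of at least 70% and a set share of replicates each scoring 70 or more; inconclusive = meets just one of the two criteria; inactive = fails both criteria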
DiI quencher – quenches DiI-HDL fluorescence, an SR-BI assay artifact; shares compounds with SR-BI HDL uptake; cell-free DiI-HDL fluorescence quenching, 30 min; AC50, µM (top dose mostly 35 µM); actives 20% (n = 470);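 active = quenching, a falling signal, with AC50 below a set limit tied to the top valid dose, actives reach about 32 µM in these data; inconclusive = no clear call, values can overlap the other calls; inactive = rising signal, and the rest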
Each line names hits and unclear results; the compound was inactive in the other large screens (follow-up assays come after a bar, where shown).

CCCCNC(=O)C1(C)CCN1Cc1ccc(C#N)cc1 (stereo not drawn)	none (no result: SR-BI DiI-HDL act, GRK2 inh, SR-BI HDL uptake)
O=C(Nc1ccccc1)c1ccc2c(c1)CCN2S(=O)(=O)c1ccccc1	SR-BI HDL uptake 76 | DiI quencher inactive
COc1cc(Cl)c(C)cc1NC(=O)CCN1C(=O)NC(C)(C)C1=O	none (no result: GRK2 inh)
COC(=O)c1[nH]c2c(c1C)C(=O)CC(c1cccs1)C2 (stereo not drawn)	SR-BI HDL uptake 82 | DiI quencher inactive
COc1ccc(CCNC(=O)CN2C(=O)COc3ccc(S(=O)(=O)N4CCCC4)cc32)c(OC)c1	none
Cc1sc(NC(=O)CN2CCOCC2)nc1-c1ccc2c(c1)CCN2S(=O)(=O)c1ccccc1	SR-BI HDL uptake inconclusive | DiI quencher inactive
CCCCC(c1nnnn1CC1CCCO1)N1CCN(c2cc(Cl)ccc2C)CC1 (stereo not drawn)	SR-BI HDL uptake 82 (no result: GRK2 inh) | DiI quencher inactive
CC(=O)Nc1cccc(NC(=O)c2ccc3c(c2)CCN3S(=O)(=O)c2ccccc2)c1	SR-BI HDL uptake inconclusive | DiI quencher inactive
Nc1ccn([C@@H]2O[C@H](CNCc3ccc(C#CCCO)cc3)[C@@H](O)[C@H]2O)c(=O)n1	none (no result: SR-BI DiI-HDL act, GRK2 inh, SR-BI HDL uptake)
Cc1ccc(S(=O)(=O)NC(=O)C2(C)CCN2C(=O)c2ccccc2)cc1 (stereo not drawn)	none (no result: SR-BI DiI-HDL act, GRK2 inh, SR-BI HDL uptake)
COc1ccc(NC(=O)c2ccc3c(c2)CCN3S(=O)(=O)c2ccccc2)cc1	SR-BI HDL uptake 81 | DiI quencher inactive
COc1ccccc1C(=O)Nc1cc(Cl)ccc1-n1cncn1	none
O=C(Nc1nc(-c2ccccn2)cs1)c1ccc(-c2ccccc2F)o1	none | DiI quencher inactive
NCc1ccccc1CS(=O)(=O)N1CCOCC1	none
COc1ccccc1NC(=O)CN1CCN(CC(=O)Nc2ccc(OCc3ccccc3)cc2)CC1	none | DiI quencher inactive
CS(=O)(=O)N1CCc2cc(C(=O)Nc3cccc([N+](=O)[O-])c3)ccc21	none | DiI quencher inactive
CCCNC(=O)C1(C)CCN(C(=O)c2cccc(C(F)(F)F)c2)C1 (stereo not drawn)	none (no result: SR-BI DiI-HDL act, GRK2 inh, SR-BI HDL uptake)
CC(=O)c1cccc(NC(=O)c2ccc3c(c2)CCN3S(=O)(=O)c2ccccc2)c1	SR-BI HDL uptake 91 | DiI quencher inactive
COc1ccccc1NC(=O)CN1CCN(CC(=O)Nc2ccc(C)c(F)c2)CC1	SR-BI HDL uptake 104 | DiI quencher inactive
N#Cc1c(/N=C/c2ccccc2)oc(-c2ccccc2)c1-c1ccccc1	none
Cc1c(C(=O)OCCOC(C)C)[nH]c2c1C(=O)CC(c1ccco1)C2 (stereo not drawn)	SR-BI HDL uptake 89 | DiI quencher inactive
COc1cc(C(=O)Nc2ccc3c(c2)OCO3)ccc1OCc1c(C)noc1C	none
CC1CCCCC1NC(=O)C1CCN(C(=O)c2sccc2-n2cccc2)CC1 (stereo not drawn)	none | DiI quencher inactive
COCCOC(=O)c1[nH]c2c(c1C)C(=O)CC(c1ccco1)C2 (stereo not drawn)	SR-BI HDL uptake inconclusive | DiI quencher inactive
CCCOc1ccc(C(=O)CCC(=O)OCC(=O)Nc2ccc(Oc3ccccc3)cc2)cc1	none (no result: SR-BI DiI-HDL act, Rin1-Abl PPI inh, SR-BI HDL uptake)
Cc1c(C(=O)OCc2ccccc2)[nH]c2c1C(=O)CC(c1ccco1)C2 (stereo not drawn)	SR-BI HDL uptake 84 | DiI quencher inactive
CC(=O)Oc1ccc(C(=O)Cc2ccc3ccccc3n2)c(O)c1C	SR-BI HDL uptake inconclusive | DiI quencher inactive
Cc1ccc(NC(=O)c2cc(-c3ccco3)nc3ccccc23)cc1S(=O)(=O)N1CCOCC1	SR-BI HDL uptake 102 | DiI quencher inactive
CC(C)OC(=O)c1cccc(C(=O)Nc2cccc(NC(=O)c3cccc(C(=O)OC(C)C)n3)n2)n1	SR-BI HDL uptake 72 | DiI quencher inactive
O=C(COC(=O)C12CC3CC(CC(O)(C3)C1)C2)NC(=O)NCc1ccco1	none
COC(=O)c1cc(-c2ccc(Br)cc2)c2c(=O)n(C)c(=O)n(C)c2n1	none
C=CCOC(=O)c1[nH]c2c(c1C)C(=O)CC(c1cc(OC)c(OC)c(OC)c1)C2 (stereo not drawn)	SR-BI HDL uptake 72 | DiI quencher inactive
O=C(NCc1ccccc1Cl)C1CCN(C(=O)c2sccc2-n2cccc2)CC1	SR-BI HDL uptake inconclusive | DiI quencher inactive
CCC(=O)Nc1ccc(Cl)c(NC(=O)c2cccc(OC)c2)c1	SR-BI HDL uptake 80 | DiI quencher inactive
CC(C)(C)S(=O)N1Cc2cc(C(=O)N3CCc4ccccc4C3)nc(-c3cccc(-c4cccnc4)c3)c2[C@@H]1CCO (stereo partly drawn)	none (no result: SR-BI DiI-HDL act, GRK2 inh, SR-BI HDL uptake)
O=C(COC(=O)c1ccccc1Br)Nc1cccnc1Cl	none
Nc1c(C(=O)Nc2ccccc2)sc2nc3c(c(-c4ccco4)c12)CCCC3	none
CCOc1ccccc1CNC(=O)C1CCN(C(=O)c2sccc2-n2cccc2)CC1	none | DiI quencher inactive
COc1ccc(CNC(=O)C(c2ccc(C)cc2)N(Cc2cccs2)C(=O)c2ccc3c(c2)OCCO3)cc1 (stereo not drawn)	none | DiI quencher inactive
C[C@@H]1CCCCO[C@H](CN(C)Cc2ccc(C(=O)O)cc2)[C@@H](C)CN([C@H](C)CO)C(=O)c2cc(NC(=O)CCC(F)(F)F)ccc2O1	none (no result: SR-BI DiI-HDL act, GRK2 inh, SR-BI HDL uptake)
CC1CC(C)CN(S(=O)(=O)c2ccc(C(=O)OCC(=O)Nc3ccccc3)cc2)C1 (stereo not drawn)	none (no result: SR-BI DiI-HDL act, GRK2 inh, SR-BI HDL uptake)
Cc1ccc(-c2cnc(C(O)c3cc(F)cc(Cl)c3)[nH]2)cc1 (stereo not drawn)	none (no result: SR-BI DiI-HDL act, GRK2 inh, SR-BI HDL uptake)
CCN(CC)S(=O)(=O)c1ccc(OC)c(NC(=O)c2cccc(C)c2[N+](=O)[O-])c1	none
Cc1cc(OCC(=O)N2CCC[C@@H]2C(=O)O)c2c(C)c(C)c(=O)oc2c1	none
C/C(=N\NC(=S)NCc1ccccc1)c1cccc(Br)c1	none
O=C(CN1CCOCC1)Nc1nc(-c2ccc3c(c2)CCN3S(=O)(=O)c2ccccc2)cs1	none | DiI quencher inactive
O=C1C2C3C=CC(C3)C2C(=O)N1c1cccc(N2C(=O)C3C4C=CC(C4)C3C2=O)n1 (stereo not drawn)	none | DiI quencher inactive
Cc1cc(=O)oc2c(C)c(OC(C)C(=O)NCc3ccccn3)ccc12 (stereo not drawn)	none
Cc1cc(C(=O)C(C)OC(=O)C2=NNC(=O)CC2)c(C)n1-c1ccc(OC(F)F)cc1 (stereo not drawn)	SR-BI HDL uptake 82 | DiI quencher inactive
COCc1cc(N2CCOCC2)nc(-c2ccccc2)n1	none
CC(Sc1nc2cc([N+](=O)[O-])ccc2n1-c1ccc(F)cc1)C(=O)NCc1ccc2c(c1)OCO2 (stereo not drawn)	SR-BI HDL uptake 82 | DiI quencher inactive
CCOc1ccc(NC(=O)CN(C)C(=O)c2ccc(COc3ccccc3)o2)cc1OCC	none
CCOc1cc(N2CCOCC2)c(OCC)cc1NC(=O)c1cc(-c2ccco2)nc2ccccc12	SR-BI HDL uptake 79 | DiI quencher 24µM
CCOC(=O)C1CCN(C(=O)Cn2cnc3sc(C)c(S(=O)(=O)N4CCC(C)CC4)c3c2=O)CC1	SR-BI HDL uptake inconclusive | DiI quencher inactive
